Tests used:
Plasma [1] = experiment: Drug recovery in healthy human plasma at 160 mg, po as single dose measured at 12 hrs; format: ADME, organism-based; set-up: dosed compound name [14C]Mirabegron; details: in vivo
How it was run: (§1)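 Plasma taken at 2, 4, 8 and 12 h from the four subjects was pooled at each time point, with dichlorvos added. Pools underwent solid-phase extraction, then HPLC with fractions counted by low-level liquid scintillation. Each peak is expressed as % of the radioactivity injected onto HPLC.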

[2] = Apparent volume of distribution during terminal phase in healthy human plasma at 160 mg, po as single dose; format: ADME, organism-based; set-up: dosed compound name [14C]Mirabegron; details: read-out: Vz/F
How it was run: (§2)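 Four healthy men fasted overnight, then took one oral dose of 160 mg mirabegron containing 1.85 MBq [14C]mirabegron, dissolved in 20 mM sodium citrate pH 4.5. Blood was drawn into lithium heparin tubes from 0 to 168 h. Total radioactivity in whole blood and plasma was counted by liquid scintillation. Unchanged drug in plasma was measured by validated LC-MS/MS (1–500 ng/ml). Parameters were derived noncompartmentally; values are mean ± S.D., n=4.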

Plasma [3] = experiment: Drug recovery in healthy human plasma at 160 mg, po as single dose measured at 2 hrs; format: ADME, organism-based; set-up: dosed compound name [14C]Mirabegron; details: in vivo; how it was run: as §1
Plasma [4] = experiment: Drug recovery in healthy human plasma at 160 mg, po as single dose measured at 8 hrs; format: ADME, organism-based; set-up: dosed compound name [14C]Mirabegron; details: in vivo; how it was run: as §1
[5] = Terminal elimination phase half life in healthy human plasma at 160 mg, po as single dose; format: ADME, organism-based; set-up: dosed compound name [14C]Mirabegron; details: read-out: beta t1/2 (converted); how it was run: as §2
[6] = Absolute oral bioavailability in rat at 30 mg/kg; format: ADME, organism-based; set-up: dosed compound name [14C]Mirabegron; details: in vivo
[7] = Drug recovery in healthy human urine at 160 mg, po as single dose measured up to 408 hrs; format: ADME, organism-based; set-up: dosed compound name [14C]Mirabegron
How it was run: (§3)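 One oral dose of 160 mg [14C]mirabegron (1.85 MBq) given as a solution to four healthy men. Urine and feces were collected to 408 h; feces were homogenized and combusted. Expired air was trapped in hyamine hydroxide at set times to 96 h. All samples were counted by liquid scintillation. Cumulative excretion is given as % of administered radioactivity, mean ± S.D., n=4.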

[8] = Absolute oral bioavailability in rat at 10 mg/kg; format: ADME, organism-based; set-up: dosed compound name [14C]Mirabegron; details: in vivo
[9] = Drug recovery in healthy human urine at 160 mg, po as single dose measured up to 48 hrs; format: ADME, organism-based; set-up: dosed compound name [14C]Mirabegron; details: read-out: Compound recovery
How it was run: (§4)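 Urine was collected at 0–6, 6–12, 12–24 and 24–48 h after a single oral 160 mg [14C]mirabegron dose in four men, with dichlorvos added. Samples underwent solid-phase extraction and radio-HPLC (C18, 40°C), with eluate fractions counted by scintillation. Each peak, as a percentage of eluted radioactivity, was converted to % of dose without recovery correction; mean ± S.D.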

[10] = AUC (infinity) in healthy human plasma at 160 mg, po as single dose; format: ADME, organism-based; set-up: dose 160 mg, route oral, time infinity, dosed compound name [14C]Mirabegron; how it was run: as §2
[11] = Absolute oral bioavailability in dog at 0.5 mg/kg; format: ADME, organism-based, Canis lupus familiaris; set-up: dosed compound name [14C]Mirabegron; details: in vivo
[12] = Apparent oral clearance in healthy human plasma at 160 mg, po as single dose; format: ADME, organism-based; set-up: dosed compound name [14C]Mirabegron; how it was run: as §2
[13] = Terminal elimination phase half life in healthy human urine at 160 mg, po as single dose; format: ADME, organism-based; set-up: dosed compound name [14C]Mirabegron; details: read-out: beta t1/2 (converted)
How it was run: (§5)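 Same single oral 160 mg [14C]mirabegron solution in four fasted healthy men. Urine was collected over 0–6, 6–12 and 12–24 h, then in 24-h intervals to 408 h. Radioactivity was measured by scintillation counting. Unchanged drug was measured by LC-MS/MS (2–1000 ng/ml). Half-life came from log-linear regression of the terminal phase, and renal clearance was also calculated.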

[14] = Cmax in healthy human plasma at 160 mg, po as single dose; format: ADME, organism-based; set-up: dose 160 mg, route oral, dosed compound name [14C]Mirabegron; how it was run: as §2
[15] = Absolute oral bioavailability in rat at 3 mg/kg; format: ADME, organism-based; set-up: dosed compound name [14C]Mirabegron; details: in vivo
[16] = Absolute oral bioavailability in dog at 1 mg/kg; format: ADME, organism-based, Canis lupus familiaris; set-up: dosed compound name [14C]Mirabegron; details: in vivo
[17] = Tmax in healthy human plasma at 160 mg, po as single dose; format: ADME, organism-based; set-up: dosed compound name [14C]Mirabegron; how it was run: as §2
Plasma [18] = experiment: Drug recovery in healthy human plasma at 160 mg, po as single dose measured at 4 hrs; format: ADME, organism-based; set-up: dosed compound name [14C]Mirabegron; details: in vivo; how it was run: as §1
[19] = Renal clearance in healthy human plasma at 160 mg, po as single dose; format: ADME, organism-based, Kidney; set-up: dosed compound name [14C]Mirabegron; how it was run: as §5
[20] = Absolute oral bioavailability in dog at 0.25 mg/kg; format: ADME, organism-based, Canis lupus familiaris; set-up: dosed compound name [14C]Mirabegron; details: in vivo
[21] = Drug recovery in healthy human urine treated with [14C]mirabegron at 160 mg, po as single dose measured up to 48 hrs; format: ADME, organism-based; set-up: dosed compound name [14C]Mirabegron; details: in vivo; how it was run: as §4
Plasma [22] = experiment: Drug recovery in healthy human plasma treated with [14C]mirabegron at 160 mg, po as single dose measured at 12 hrs; format: ADME, organism-based; set-up: dosed compound name [14C]Mirabegron; details: in vivo; how it was run: as §1
Plasma [23] = experiment: Drug recovery in healthy human plasma treated with [14C]mirabegron at 160 mg, po as single dose measured at 2 hrs; format: ADME, organism-based; set-up: dosed compound name [14C]Mirabegron; details: in vivo; how it was run: as §1
Plasma [24] = experiment: Drug recovery in healthy human plasma treated with [14C]mirabegron at 160 mg, po as single dose measured at 8 hrs; format: ADME, organism-based; set-up: dosed compound name [14C]Mirabegron; details: in vivo; how it was run: as §1
Plasma [25] = experiment: Drug recovery in healthy human plasma treated with [14C]mirabegron at 160 mg, po as single dose measured at 4 hrs; format: ADME, organism-based; set-up: dosed compound name [14C]Mirabegron; details: in vivo; how it was run: as §1
Plasma [26] = experiment: Cmax as total radioactivity in healthy human plasma at 160 mg, po as single dose; format: ADME, organism-based; set-up: dose 160 mg, route oral, dosed compound name [14C]Mirabegron; details: in vivo; how it was run: as §2
[27] = Drug recovery in healthy human expired air at 160 mg, po as single dose measured up to 96 hrs; format: ADME, organism-based; set-up: dosed compound name [14C]Mirabegron; details: in vivo; how it was run: as §3
Blood [28] = experiment: Cmax as total radioactivity in healthy human whole blood at 160 mg, po as single dose; format: ADME, organism-based; set-up: dose 160 mg, route oral, dosed compound name [14C]Mirabegron; details: in vivo; how it was run: as §2
[29] = Drug recovery in healthy human feces at 160 mg, po as single dose measured up to 96 hrs; format: ADME, organism-based; set-up: dosed compound name [14C]Mirabegron; details: in vivo; how it was run: as §3
Homo sapiens [30] = experiment: Toxicity in healthy human assessed as changes in physical signs at 160 mg, po as single dose; format: organism-based; set-up: dosed compound name [14C]Mirabegron; details: in vivo
How it was run: (§6)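 Safety in the four dosed men was followed throughout admission: 12-lead ECGs, vital signs, hematology, biochemistry, urinalysis, and physical examinations after a single oral 160 mg [14C]mirabegron solution.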

Blood [31] = experiment: Terminal elimination phase half life as total radioactivity in healthy human whole blood at 160 mg, po as single dose; format: ADME, organism-based; set-up: dosed compound name [14C]Mirabegron; details: in vivo; how it was run: as §2
Homo sapiens [32] = experiment: Toxicity in healthy human assessed as vital signs at 160 mg, po as single dose; format: organism-based; set-up: dosed compound name [14C]Mirabegron; details: in vivo; how it was run: as §6
[33] = Drug recovery in healthy human urine at 160 mg, po as single dose measured up to 96 hrs; format: ADME, organism-based; set-up: dosed compound name [14C]Mirabegron; details: in vivo; how it was run: as §3
Homo sapiens [34] = experiment: Total drug recovery in healthy human at 160 mg, po as single dose measured up to 408 hrs; format: ADME, organism-based; set-up: dosed compound name [14C]Mirabegron; details: in vivo; how it was run: as §3
Homo sapiens [35] = experiment: Toxicity in healthy human assessed as ECG parameter at 160 mg, po as single dose; format: organism-based; set-up: dosed compound name [14C]Mirabegron; details: in vivo; how it was run: as §6
[36] = Drug recovery in healthy human feces at 160 mg, po as single dose measured up to 408 hrs; format: ADME, organism-based; set-up: dosed compound name [14C]Mirabegron; details: in vivo; how it was run: as §3
Blood [37] = experiment: AUC (infinity) as total radioactivity in healthy human whole blood at 160 mg, po as single dose; format: ADME, organism-based; set-up: dose 160 mg, time infinity, route oral, dosed compound name [14C]Mirabegron; details: in vivo; how it was run: as §2
[38] = Drug recovery in healthy human plasma at 160 mg, po as single dose measured at 12 hrs; details: in vivo
Plasma [39] = experiment: Tmax as total radioactivity in healthy human plasma at 160 mg, po as single dose; format: ADME, organism-based; set-up: dosed compound name [14C]Mirabegron; details: in vivo; how it was run: as §2
Homo sapiens [40] = experiment: Toxicity in healthy human assessed as changes in clinical lab values at 160 mg, po as single dose; format: organism-based; set-up: dosed compound name [14C]Mirabegron; details: in vivo; how it was run: as §6
Plasma [41] = experiment: Terminal elimination phase half life as total radioactivity in healthy human plasma at 160 mg, po as single dose; format: ADME, organism-based; set-up: dosed compound name [14C]Mirabegron; details: in vivo; how it was run: as §2
[42] = Terminal elimination phase half life as total radioactivity in healthy human urine at 160 mg, po as single dose; format: ADME, organism-based; set-up: dosed compound name [14C]Mirabegron; details: in vivo; how it was run: as §5
Plasma [43] = experiment: AUC (infinity) as total radioactivity in healthy human plasma at 160 mg, po as single dose; format: ADME, organism-based; set-up: dose 160 mg, route oral, time infinity, dosed compound name [14C]Mirabegron; details: in vivo; how it was run: as §2
Blood [44] = experiment: Tmax as total radioactivity in healthy human whole blood at 160 mg, po as single dose; format: ADME, organism-based; set-up: dosed compound name [14C]Mirabegron; details: in vivo; how it was run: as §2

## Nc1nc(CC(=O)Nc2ccc(CCNC[C@H](O)c3ccccc3)cc2)cs1 [MIRABEGRON]
Plasma [1]
  Compound recovery: 31%
[2]
  Vd/F: 4820 L
Plasma [3]
  Compound recovery: 46.4%
Plasma [4]
  Compound recovery: 28.6%
[5]
  half-life: 47.9 h
[6]
  bioavailability: 75.7%
[7]; read-out: Compound recovery
  dose excreted at 408 h: 25%
[8]
  bioavailability: 48.4%
[9]
  dose excreted at 48 h: 18.4%
[10]
  AUC(0-inf): 2280 ng·h/mL
[11]
  bioavailability: 64.6%
[12]
  CL/F: 1180 mL/min
[13]
  half-life: 72.9 h
[14]
  Cmax: 371 ng/mL
[15]
  bioavailability: 23%
[16]
  bioavailability: 77.1%
[17]
  Tmax: 1 h
Plasma [18]
  Compound recovery: 30.9%
[19]
  CL renal: 295 mL/min
[20]
  bioavailability: 41.8%

## Nc1nc(CC(=O)Nc2ccc(CCN(C[C@H](O)c3ccccc3)O[C@@H]3O[C@H](C(=O)O)[C@@H](O)[C@H](O)[C@H]3O)cc2)cs1
[21]
  Compound recovery: 0.6%
Plasma [22]
  Compound recovery: Below limit of detection
Plasma [23]
  Compound recovery: 6.9%
Plasma [24]
  Compound recovery: 3.5%
Plasma [25]
  Compound recovery: 5.9%

## Nc1nc(CC(=O)N[14c]2[14cH][14cH][14c](CCNC[C@H](O)c3ccccc3)[14cH][14cH]2)cs1
Plasma [26]
  Cmax: 879 ng/mL
[27]
  Radiolabel recovery: Below limit of detection
Blood [28]
  Cmax: 777 ng/mL
[29]
  Radiolabel recovery: 29.3%
Homo sapiens [30]
  Activity: Non-toxic
Blood [31]
  beta t1/2: 30.5 h
Homo sapiens [32]
  Activity: Non-toxic
[33]
  Radiolabel recovery: 48.7%
[7]; in vivo
  Radiolabel recovery: 55%
Homo sapiens [34]
  Radiolabel recovery: 89.2%
Homo sapiens [35]
  Activity: Non-toxic
[36]
  Radiolabel recovery: 34.2%
Blood [37]
  AUC: 13896 ng·h/mL
[38]
  Radiolabel recovery: metabolite_not_detected
Plasma [39]
  Tmax: 2.25 h
Homo sapiens [40]
  Activity: Non-toxic
Plasma [41]
  beta t1/2: 28.2 h
[42]
  beta t1/2: 84.5 h
Plasma [43]
  AUC: 10443 ng·h/mL
Blood [44]
  Tmax: 2.13 h

## Nc1nc(CC(=O)Nc2ccc(CC(=O)O)cc2)cs1.O=C(O)C(F)(F)F
[21]
  Compound recovery: 1.3%
Plasma [22]
  Compound recovery: Below limit of detection
Plasma [23]
  Compound recovery: 2.2%
Plasma [24]
  Compound recovery: Below limit of detection
Plasma [25]
  Compound recovery: 1.4%

From ChEMBL document CHEMBL3526041, “Absorption, metabolism and excretion of [(14)C]mirabegron (YM178), a potent and selective β(3)-adrenoceptor agonist, after oral administration to healthy male volunteers” (Drug Metab Dispos, 2012)
